The species named for assay [1] is Cavia porcellus. Description: Relative potency towards guinea pig ileum relative to [Leu5]-enkephalin. In kind it is functional. A digest of the protocol: (§1)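 The [Leu5]enkephalin standard's log dose-response curve was run on each individual ileum or vas deferens preparation. Test IC50 values for inhibition of electrically evoked contractions were normalized to it, giving potency relative to [Leu5]enkephalin.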

For assay [2], the species on record is Mus musculus. Description: Compound was tested in vitro for inhibition of electrically evoked contractions of the mouse vas deferens. In kind it is functional. The essentials: (§2)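 Electrically stimulated guinea pig ileum or mouse vas deferens preparations; inhibition of evoked contractions measured. Each preparation also gave a log dose-response curve for the [Leu5]enkephalin standard, and test IC50 values were normalized against it. Naloxone Ki came from the ratio of IC50 values with and without a fixed naloxone concentration.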

Assay [3] concerns the target Mu-type opioid receptor (Rattus norvegicus, UniProt P33535). Description: Displacement of [3H]DAGO from rat brain membrane opioid receptor mu. Background: Displacement assays read how much labelled ligand stays bound in the presence of the test substance.
The species named for assay [4] is Cavia porcellus. Nature of the assay: Compound was tested in vitro for inhibition of electrically evoked contractions of the guinea pig ileum. In kind it is functional. The essentials:
as §2

Assay [5] concerns the target Delta-type opioid receptor (Rattus norvegicus, UniProt P33533). Nature of the assay: Displacement of [3H]DSLET from rat brain membrane opioid receptor delta. The essentials: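 Rat brain membranes incubated with 0.78 nM [3H]DSLET at 0 °C for 2 h. IC50 taken from log dose-displacement curves.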
The species entered for assay [6] is Mus musculus. Description: Relative potency towards mouse vas deferens relative to [Leu5]-enkephalin. In kind it is functional. The essentials:
as §1

Sequence of Delta-type opioid receptor (P33533 whole entry): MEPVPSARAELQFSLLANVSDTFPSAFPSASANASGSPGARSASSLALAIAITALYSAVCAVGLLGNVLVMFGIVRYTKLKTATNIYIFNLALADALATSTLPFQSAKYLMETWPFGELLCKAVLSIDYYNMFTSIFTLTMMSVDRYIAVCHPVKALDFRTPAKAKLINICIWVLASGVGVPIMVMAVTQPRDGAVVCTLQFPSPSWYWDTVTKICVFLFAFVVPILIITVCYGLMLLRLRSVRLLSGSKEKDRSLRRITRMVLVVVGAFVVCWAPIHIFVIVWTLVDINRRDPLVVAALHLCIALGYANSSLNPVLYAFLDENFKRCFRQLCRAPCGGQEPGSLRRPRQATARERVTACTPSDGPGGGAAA
Sequence of Mu-type opioid receptor (P33535 whole entry): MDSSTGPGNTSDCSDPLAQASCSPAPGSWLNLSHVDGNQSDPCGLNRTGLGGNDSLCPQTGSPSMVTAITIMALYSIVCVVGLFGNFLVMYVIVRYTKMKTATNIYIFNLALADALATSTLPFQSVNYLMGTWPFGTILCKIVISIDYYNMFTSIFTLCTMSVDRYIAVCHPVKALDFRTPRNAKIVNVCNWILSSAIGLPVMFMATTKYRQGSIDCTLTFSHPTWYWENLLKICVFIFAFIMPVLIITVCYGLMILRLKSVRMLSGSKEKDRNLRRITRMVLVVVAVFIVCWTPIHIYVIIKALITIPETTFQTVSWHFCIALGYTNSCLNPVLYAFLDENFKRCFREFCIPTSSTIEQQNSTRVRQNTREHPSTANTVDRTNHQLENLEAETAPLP

The IC50 is the concentration that gives 50% inhibition. Broadly, the Ki is the equilibrium dissociation constant of an inhibitor or competing ligand from its target. A low value points to tighter binding. Regarding `NC(=O)[C@@H]1CCC(=O)NCCC[C@@H](NC(=O)[C@@H](N)Cc2ccc(O)cc2)C(=O)N[C@@H](Cc2ccccc2)C(=O)N1`, the Relative potency is recorded as 210 in assay [1] and 10.3 in assay [6]. Also, the IC50 amounted to 1.11 nM in assay [2] and 1.17 nM in assay [4]. Moreover, the figures for the Ki in assay [3] and in assay [5] were 0.981 nM and 3.21 nM, respectively.

`NC(=O)[C@@H]1CCC(=O)NCCC[C@@H](NC(=O)[C@@H](N)Cc2ccc(O)cc2)C(=O)NC2(Cc3ccccc3C2)C(=O)N1` [listing 1 of 2 here]: the values for the Relative potency in assay [1] and in assay [6] were 34.1 and 0.312, respectively.

As to `NC(=O)[C@@H]1CCC(=O)NCCC[C@@H](NC(=O)[C@@H](N)Cc2ccc(O)cc2)C(=O)N2Cc3ccccc3C[C@H]2C(=O)N1`, the figures for the Relative potency in assay [1] and in assay [6] were 0.0803 and 0.00156, respectively. Besides, the IC50 is 7310 nM in assay [2] and 3060 nM in assay [4]. The figures for the Ki in assay [3] and in assay [5] were 2410 nM and 50100 nM, respectively.

Regarding `CN1C(=O)[C@H](NC(=O)[C@@H](N)Cc2ccc(O)cc2)CCCNC(=O)CC[C@@H](C(N)=O)NC(=O)[C@@H]1Cc1ccccc1`, the values for the Relative potency in assay [1] and in assay [6] were 0.348 and 0.00551, respectively. For the same molecule, the IC50 was 2070 nM in assay [2] and 707 nM in assay [4]. Besides, the Ki in assay [3] amounted to 1000 nM; in assay [5], 12800 nM.

Consider `NC(=O)[C@@H]1CCC(=O)NCCC[C@@H](NC(=O)[C@@H](N)Cc2ccc(O)cc2)C(=O)N[C@@H](CCc2ccccc2)C(=O)N1`, for which the Relative potency in assay [1] worked out at 42.3; in assay [6], 0.332. Moreover, the values for the IC50 in assay [2] and in assay [4] were 34.3 nM and 5.82 nM, respectively. In assay [5], this molecule returned a Ki of 15.4 nM.

Take `Cc1ccccc1C[C@@H]1NC(=O)[C@H](NC(=O)[C@@H](N)Cc2ccc(O)cc2)CCCNC(=O)CC[C@@H](C(N)=O)NC1=O`: the Relative potency in assay [1] stood at 453; in assay [6], 10.3. The IC50 in assay [2] came to 1.11 nM; in assay [4], 0.543 nM. The Ki came out at 1.92 nM in assay [3] and 9.22 nM in assay [5].

`NC(=O)[C@@H]1CCC(=O)NCCC[C@@H](NC(=O)[C@@H](N)Cc2ccc(O)cc2)C(=O)N[C@@H](Cc2ccc3ccccc3c2)C(=O)N1`: the Relative potency in assay [1] came out at 60.5; in assay [6], 1.05. Also, the IC50 in assay [2] amounted to 10.9 nM; in assay [4] it was 4.07 nM. Besides, the results for the Ki in assay [3] and in assay [5] were 2.56 nM and 50.7 nM, respectively.

Consider `C[C@]1(Cc2ccccc2)NC(=O)[C@H](NC(=O)[C@@H](N)Cc2ccc(O)cc2)CCCNC(=O)CC[C@@H](C(N)=O)NC1=O`, for which the Relative potency in assay [1] is on record as 74.3; in assay [6] it was 2.07. The IC50 was found to be 5.51 nM in assay [2] and 3.31 nM in assay [4]. Moreover, the figures for the Ki in assay [3] and in assay [5] were 7.17 nM and 54.6 nM, respectively.

As to `NC(=O)[C@@H]1CCC(=O)NCCC[C@@H](NC(=O)[C@@H](N)Cc2ccc(O)cc2)C(=O)N[C@@]2(CCc3ccccc3C2)C(=O)N1` (single isomer, unassigned), the figures for the Relative potency in assay [1] and in assay [6] were 0.863 and 0.00371, respectively. The figures for the IC50 in assay [2] and in assay [4] were 3070 nM and 285 nM, respectively. The Ki was 26.3 nM in assay [3] and 3510 nM in assay [5].

With `NC(=O)[C@@H]1CCC(=O)NCCC[C@@H](NC(=O)[C@@H](N)Cc2ccc(O)cc2)C(=O)N[C@H](CCc2ccccc2)C(=O)N1`, the Relative potency in assay [1] came to 0.338; in assay [6], 0.00274. The IC50 in assay [2] was determined as 4160 nM; in assay [4], 728 nM. The Ki in assay [3] came to 258 nM; in assay [5] it was 2600 nM.

On to `NC(=O)[C@@H]1CCC(=O)NCCC[C@@H](NC(=O)[C@@H](N)Cc2ccc(O)cc2)C(=O)N[C@]2(CCc3ccccc3C2)C(=O)N1` (single isomer, unassigned), for which the Relative potency in assay [1] is recorded as 7.78; in assay [6] it was 0.0449. Also, the values for the IC50 in assay [2] and in assay [4] were 254 nM and 31.6 nM, respectively. The Ki came out at 8.26 nM in assay [3] and 1570 nM in assay [5].

As to `NC(=O)[C@@H]1CCC(=O)NCCC[C@@H](NC(=O)[C@@H](N)Cc2ccc(O)cc2)C(=O)NC2(Cc3ccccc3C2)C(=O)N1` [listing 2 of 2 here], the IC50 is 36.5 nM in assay [2] and 7.21 nM in assay [4]. Besides, the inhibition constant Ki in assay [3] was determined as 4.21 nM; in assay [5], 209 nM.

Consider `NC(=O)[C@@H]1CCC(=O)NCCC[C@@H](NC(=O)[C@@H](N)Cc2ccc(O)cc2)C(=O)N[C@H](Cc2ccccc2)C(=O)N1`, for which the results for the Relative potency in assay [1], in assay [2] and in assay [6] were 0.28, 3860 nM and 0.00295, respectively. This molecule registered a Ki in assay [5] of 14000 nM.
